Reference: ChEMBL document CHEMBL1275312, “Synthesis of new pyrrolo[2,3-d]pyrimidine derivatives as antibacterial and antifungal agents” (2010)
Converted amounts (≈) assume the structure as drawn.

Assays:
Assay type in all cases: functional
Staphylococcus aureus [1] = assay: Antimicrobial activity against Staphylococcus aureus NCTC 7447 at 5 mg/ml after 24 hrs by agar well diffusion assay; settings: NCTC 7447, 24 h, read-out: IZ
Procedure, shortened: (§1)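 Agar well diffusion against S. aureus NCTC-7447 and E. coli NCTC-10416 (maintained on Mueller-Hinton agar, 24 h, 37 ± 1 °C) and C. albicans ATCC-10145 (Sabouraud dextrose agar, 48 h, 28 ± 1 °C). Inocula: colonies suspended in 5 mL sterile saline. Wells pre-incubated 1 h in refrigerator, then incubated 24 h at 37 °C (bacteria) or 48 h at 28 °C (fungi). Inhibition zone diameter measured. DMSO blank.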

Candida albicans = assay: Antimicrobial activity against Candida albicans ATCC 10145 at 5 mg/ml after 48 hrs by agar well diffusion assay; settings: ATCC 10145, 48 h, read-out: IZ; procedure, shortened: as §1
Escherichia coli [2] = assay: Antimicrobial activity against Escherichia coli NCTC 10416 at 5 mg/ml after 24 hrs by agar well diffusion assay; settings: NCTC 10416, 24 h, read-out: IZ; procedure, shortened: as §1
Staphylococcus aureus [3] = assay: Antimicrobial activity against Staphylococcus aureus NCTC 7447 by twofold serial dilution method
Procedure, shortened: (§2)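 MIC by two-fold serial dilution, limited to compounds giving inhibition zones of at least 18 mm in the well diffusion screen. Strains: S. aureus NCTC-7447 and E. coli NCTC-10416 on Mueller-Hinton agar at 37 ± 1 °C; C. albicans ATCC-10145 on Sabouraud dextrose agar at 28 ± 1 °C. Inocula were colony suspensions in sterile saline. MIC taken as the lowest concentration (highest dilution) inhibiting growth.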

Escherichia coli [4] = assay: Antimicrobial activity against Escherichia coli NCTC 10416 by twofold serial dilution method; procedure, shortened: as §2

Structure (SMILES)	zone of inhibition at 5000 µg/mL (Staphylococcus aureus [1]) [mm]	zone of inhibition at 5000 µg/mL (Candida albicans) [mm]	zone of inhibition at 5000 µg/mL (Escherichia coli [2]) [mm]	MIC (Staphylococcus aureus [3]) [µg/mL]	MIC (Escherichia coli [4]) [µg/mL]
Nc1ncnc2c1cc(-c1ccc(Cl)cc1)n2-c1ccccc1	17	16	16		
Cc1ccc(-c2cc3c(ncn4ncnc34)n2-c2ccccc2)cc1		11			
C/C=N\c1ncnc2c1cc(-c1ccc(Cl)cc1)n2-c1ccccc1	17	17	16		
Clc1ncnc2c1cc(-c1ccccc1)n2-c1ccccc1	13	16.5	14		
CCO/C=N/c1c(C#N)cc(-c2ccc(C)cc2)n1-c1ccccc1			11		
N=c1c2cc(-c3ccc(Cl)cc3)n(-c3ccccc3)c2ncn1N	21	27	22	310 (≈ 0.923 mM)	1250 (≈ 3.72 mM)
Nc1ncnc2c1cc(-c1ccccc1)n2-c1ccccc1	15	20	14		
Brc1ccc(-c2cc3c(ncn4ncnc34)n2-c2ccccc2)cc1	19	19	14		
Cc1nc(N)c2cc(-c3ccccc3)n(-c3ccccc3)c2n1	20	21	18	1250 (≈ 4.16 mM)	2500 (≈ 8.32 mM)
Brc1ccc(-c2cc3c(ncn4nnnc34)n2-c2ccccc2)cc1	16	17	15		
Nc1nc(N)c2cc(-c3ccccc3)n(-c3ccccc3)c2n1	24	24	13	620 (≈ 2.06 mM)	
N=c1c2cc(-c3ccccc3)n(-c3ccccc3)c2ncn1N	21	23	16	1250 (≈ 4.15 mM)	
Cc1ccc(-c2cc3c(N)nc(C)nc3n2-c2ccccc2)cc1	17	16	14		
Clc1ccc(-c2cc3c(ncn4nnnc34)n2-c2ccccc2)cc1	14	17	15		
CN(C)[C@@H]1C(O)=C(C(N)=O)C(=O)[C@@]2(O)C(O)=C3C(=O)c4c(O)cccc4[C@@](C)(O)[C@H]3C[C@@H]12 [TETRACYCLINE]	20		18		
c1ccc(-c2cc3c(ncn4nnnc34)n2-c2ccccc2)cc1	16	17	16		
NNc1ncnc2c1cc(-c1ccc(Cl)cc1)n2-c1ccccc1	17	19	16		
CCO/C=N/c1c(C#N)cc(-c2ccccc2)n1-c1ccccc1	16	19	17		
C/C=N\c1ncnc2c1cc(-c1ccccc1)n2-c1ccccc1	21	21	16	1250 (≈ 4 mM)	
Clc1ccc(-c2cc3c(ncn4ncnc34)n2-c2ccccc2)cc1	17.5	18	18		
N=c1c2cc(-c3ccc(F)cc3)n(-c3ccccc3)c2ncn1N	17	15	15		
NNc1ncnc2c1cc(-c1ccc(Br)cc1)n2-c1ccccc1	25	23	15	620 (≈ 1.63 mM)	

Structure (SMILES)	zone of inhibition at 5000 µg/mL (Staphylococcus aureus [1]) [mm]	zone of inhibition at 5000 µg/mL (Candida albicans) [mm]	zone of inhibition at 5000 µg/mL (Escherichia coli [2]) [mm]	MIC (Staphylococcus aureus [3]) [µg/mL]	MIC (Escherichia coli [4]) [µg/mL]
N=c1c2cc(-c3ccc(Br)cc3)n(-c3ccccc3)c2ncn1N	25	27	27	310 (≈ 0.815 mM)	1250 (≈ 3.29 mM)
Fc1ccc(-c2cc3c(ncn4ncnc34)n2-c2ccccc2)cc1	17	17	16		
c1ccc(-c2cc3c(ncn4ncnc34)n2-c2ccccc2)cc1	13	17	16		
CCO/C=N/c1c(C#N)cc(-c2ccc(Cl)cc2)n1-c1ccccc1		11			
CCO/C=N/c1c(C#N)cc(-c2ccc(F)cc2)n1-c1ccccc1	13	16	13		
NNc1ncnc2c1cc(-c1ccccc1)n2-c1ccccc1	27	31	18	620 (≈ 2.06 mM)	2500 (≈ 8.3 mM)
Cc1nc(N)c2cc(-c3ccc(Cl)cc3)n(-c3ccccc3)c2n1	25	24	14	620 (≈ 1.85 mM)	
Cc1ccc(-c2cc3c(NN)ncnc3n2-c2ccccc2)cc1	14	17	13		
Cc1ccc(-c2cc3c(Cl)ncnc3n2-c2ccccc2)cc1	12	16	13		
Cc1ccc(-c2cc3c(N)nc(N)nc3n2-c2ccccc2)cc1	25	23	19	620 (≈ 1.97 mM)	2500 (≈ 7.93 mM)
Fc1ccc(-c2cc3c(ncn4nnnc34)n2-c2ccccc2)cc1		11			
NNc1ncnc2c1cc(-c1ccc(F)cc1)n2-c1ccccc1	31	32	20	310 (≈ 0.971 mM)	1250 (≈ 3.91 mM)
Cc1ccc(-c2cc3c(N)ncnc3n2-c2ccccc2)cc1	23	25	14	2500 (≈ 8.32 mM)	
C/C=N/c1ncnc2c1cc(-c1ccc(C)cc1)n2-c1ccccc1	16	15	17		
CCO/C=N/c1c(C#N)cc(-c2ccc(Br)cc2)n1-c1ccccc1		11			
OC(Cn1cncn1)(Cn1cncn1)c1ccc(F)cc1F [FLUCONAZOLE]		26			
Cc1ccc(-c2cc3c(=N)n(N)cnc3n2-c2ccccc2)cc1	21	21	20	620 (≈ 1.97 mM)	2500 (≈ 7.93 mM)
Nc1nc(N)c2cc(-c3ccc(Cl)cc3)n(-c3ccccc3)c2n1	24	23	14	1250 (≈ 3.72 mM)	
Clc1ncnc2c1cc(-c1ccc(Br)cc1)n2-c1ccccc1	16	17	17		
CC1(C)S[C@@H]2[C@H](NC(=O)[C@H](N)c3ccccc3)C(=O)N2[C@H]1C(=O)O [AMPICILLIN]	9		9	620 (≈ 1.77 mM)	1250 (≈ 3.58 mM)
Clc1ccc(-c2cc3c(Cl)ncnc3n2-c2ccccc2)cc1	12	12	13		
Fc1ccc(-c2cc3c(Cl)ncnc3n2-c2ccccc2)cc1	15	15	13		
